Test results reported in ChEMBL document CHEMBL1177870, “Multiple toxin production in the cyanobacterium microcystis: isolation of the toxic protease inhibitor cyanopeptolin 1020” (J Nat Prod, 2010).
The source made the active and inactive calls. No cut-off for these calls is given here.

Tests used:
[1] = Inhibition of bovine trypsin; set-up: species or system Bos taurus
Summary of the method: (§1)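 Fluorogenic kinetic assay. Protease and inhibitor preincubated at RT for 30 min before substrate was added. Read at ex 355/em 480 nm every 30 s for 1 h. Initial rates were taken by linear regression, and fractional activity was the inhibited rate over the uninhibited blank rate.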

[2] = Inhibition of trypsin; summary of the method: as §1
[3] = molecular target: Coagulation factor XI (Homo sapiens, UniProt P03951); test: Inhibition of factor 11a; summary of the method: as §1
[4] = Inhibition of human kallikrein; summary of the method: as §1
[5] = molecular target: Plasminogen (Homo sapiens, UniProt P00747); test: Inhibition of plasmin; summary of the method: as §1
[6] = Inhibition of chymotrypsin; summary of the method: as §1
[7] = molecular target: T1, Tissue-type plasminogen activator (Homo sapiens, UniProt P00750); test: Inhibition of human tissue plasminogen activator; summary of the method: as §1
Target sequence in this assay (P00750 whole entry): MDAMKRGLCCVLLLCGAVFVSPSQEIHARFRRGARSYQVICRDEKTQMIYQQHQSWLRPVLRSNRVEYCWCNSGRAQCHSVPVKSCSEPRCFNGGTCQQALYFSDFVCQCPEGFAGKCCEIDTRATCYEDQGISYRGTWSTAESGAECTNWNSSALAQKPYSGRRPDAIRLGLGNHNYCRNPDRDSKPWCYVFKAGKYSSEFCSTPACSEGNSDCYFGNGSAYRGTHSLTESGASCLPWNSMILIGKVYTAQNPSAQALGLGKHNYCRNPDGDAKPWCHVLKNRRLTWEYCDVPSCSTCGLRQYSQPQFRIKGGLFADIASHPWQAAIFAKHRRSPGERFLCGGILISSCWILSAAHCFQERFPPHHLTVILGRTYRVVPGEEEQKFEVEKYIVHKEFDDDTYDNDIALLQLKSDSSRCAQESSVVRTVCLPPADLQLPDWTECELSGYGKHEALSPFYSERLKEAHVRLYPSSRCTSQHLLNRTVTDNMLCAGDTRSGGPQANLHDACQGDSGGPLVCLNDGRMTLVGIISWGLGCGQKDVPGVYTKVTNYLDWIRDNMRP

[8] = molecular target: T2, Prothrombin (Homo sapiens, UniProt P00734); test: Inhibition of thrombin; summary of the method: as §1
[9] = molecular target: T3, Urokinase-type plasminogen activator (Homo sapiens, UniProt P00749); test: Inhibition of human LMW urokinase; summary of the method: as §1
[10] = Toxicity in Thamnocephalus platyurus after 24 hrs by acute toxicity assay; format: organism-based; conditions: in vivo
Summary of the method: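 Thamnocephalus platyurus instar II–III larvae hatched from cysts were exposed in multiwell plates for 24 h to six concentrations from 0.1 to 100 µM of highly purified compound, with 20–30 animals per concentration. LC50 was obtained by nonlinear regression.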

[11] = molecular target: T1, Tissue-type plasminogen activator; test: Inhibition of human tissue plasminogen activator at < 2.5 uM; summary of the method: as §1
Target sequence in this assay (P00750 36-562 limits assumed): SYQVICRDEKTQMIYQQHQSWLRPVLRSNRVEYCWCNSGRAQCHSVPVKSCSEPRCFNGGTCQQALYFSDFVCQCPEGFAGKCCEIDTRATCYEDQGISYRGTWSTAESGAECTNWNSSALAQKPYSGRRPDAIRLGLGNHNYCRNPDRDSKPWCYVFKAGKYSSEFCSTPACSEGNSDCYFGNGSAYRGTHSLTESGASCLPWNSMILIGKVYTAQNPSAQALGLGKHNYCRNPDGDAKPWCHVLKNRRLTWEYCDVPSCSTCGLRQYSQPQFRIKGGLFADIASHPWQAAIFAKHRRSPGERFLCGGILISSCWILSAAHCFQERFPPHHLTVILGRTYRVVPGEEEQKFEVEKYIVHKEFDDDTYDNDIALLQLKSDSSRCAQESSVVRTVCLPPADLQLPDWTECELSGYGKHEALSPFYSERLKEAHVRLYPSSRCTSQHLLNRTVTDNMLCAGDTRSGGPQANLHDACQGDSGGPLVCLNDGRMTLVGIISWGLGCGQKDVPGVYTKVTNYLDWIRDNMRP

[12] = molecular target: T2, Prothrombin; test: Inhibition of thrombin at < 2.5 uM; summary of the method: as §1
[13] = molecular target: T3, Urokinase-type plasminogen activator; test: Inhibition of human LMW urokinase at < 2.5 uM; summary of the method: as §1

Coagulation factor XI, sequence (P03951 19-387 limits assumed): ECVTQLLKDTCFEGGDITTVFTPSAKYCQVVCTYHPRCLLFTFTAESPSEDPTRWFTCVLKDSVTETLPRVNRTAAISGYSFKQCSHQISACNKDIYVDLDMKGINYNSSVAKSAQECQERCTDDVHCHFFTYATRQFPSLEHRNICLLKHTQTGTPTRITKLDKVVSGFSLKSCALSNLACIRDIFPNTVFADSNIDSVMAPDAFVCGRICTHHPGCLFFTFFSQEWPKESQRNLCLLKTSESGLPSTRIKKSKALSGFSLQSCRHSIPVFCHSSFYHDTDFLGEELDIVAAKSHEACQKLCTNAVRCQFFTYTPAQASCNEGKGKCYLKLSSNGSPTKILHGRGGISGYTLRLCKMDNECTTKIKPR
Coagulation factor XI, sequence (P03951 388-625 limits assumed): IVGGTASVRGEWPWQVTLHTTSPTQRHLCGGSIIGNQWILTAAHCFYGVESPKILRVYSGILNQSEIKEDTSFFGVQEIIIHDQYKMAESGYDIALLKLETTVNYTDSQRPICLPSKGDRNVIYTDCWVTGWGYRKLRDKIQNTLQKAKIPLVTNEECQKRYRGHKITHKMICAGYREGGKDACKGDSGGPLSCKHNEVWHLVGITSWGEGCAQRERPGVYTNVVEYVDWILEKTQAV
Plasminogen, sequence (P00747 97-580 limits assumed): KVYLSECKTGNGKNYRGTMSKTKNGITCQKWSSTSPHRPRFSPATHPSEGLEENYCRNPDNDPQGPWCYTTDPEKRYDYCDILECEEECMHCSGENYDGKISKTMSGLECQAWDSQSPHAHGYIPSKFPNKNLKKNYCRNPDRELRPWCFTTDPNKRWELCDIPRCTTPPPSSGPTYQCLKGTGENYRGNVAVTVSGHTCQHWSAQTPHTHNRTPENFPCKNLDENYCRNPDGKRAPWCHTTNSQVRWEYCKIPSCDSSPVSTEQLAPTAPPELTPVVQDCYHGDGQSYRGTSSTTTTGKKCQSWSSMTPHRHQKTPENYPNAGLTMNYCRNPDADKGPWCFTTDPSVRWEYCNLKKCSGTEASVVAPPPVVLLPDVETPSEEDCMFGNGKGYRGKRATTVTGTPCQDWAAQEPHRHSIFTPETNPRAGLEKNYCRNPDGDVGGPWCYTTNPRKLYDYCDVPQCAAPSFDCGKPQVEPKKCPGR
Plasminogen, sequence (P00747 581-810 limits assumed): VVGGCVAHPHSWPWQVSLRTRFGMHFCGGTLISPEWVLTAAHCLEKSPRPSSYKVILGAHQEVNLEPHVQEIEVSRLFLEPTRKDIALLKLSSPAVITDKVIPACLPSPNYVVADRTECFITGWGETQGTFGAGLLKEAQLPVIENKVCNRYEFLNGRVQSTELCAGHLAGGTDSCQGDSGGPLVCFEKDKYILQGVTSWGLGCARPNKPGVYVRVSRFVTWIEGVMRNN

| Compound | IC50 [1] [nM] | IC50 [2] [nM] | IC50 [3] [nM] | IC50 [4] [nM] | IC50 [5] [nM] | IC50 [6] [nM] | IC50 [7] [nM] | IC50 [8] [nM] | IC50 [9] [nM] | LC50 at 24 h [10] [nM] | inhibition [11] | inhibition [12] | inhibition [13] |
| --- | --- | --- | --- | --- | --- | --- | --- | --- | --- | --- | --- | --- | --- |
| CC(C)C[C@@H](NC(=O)[C@H](O)COS(=O)(=O)O)C(=O)N[C@@H]1C(=O)N[C@@H](CCCNC(=N)N)C(=O)N[C@H]2CC[C@@H](O)N(C2=O)[C@@H](CC(C)C)C(=O)N(C)[C@@H](Cc2ccc(O)cc2)C(=O)N[C@@H](C(C)C)C(=O)O[C@@H]1C | 10 | – | – | – | – | – | – | – | – | – | – | – | – |
| CCCCCC(=O)N[C@@H](CCC(=O)O)C(=O)N[C@@H]1C(=O)N[C@@H](CCCNC(=N)N)C(=O)N[C@H]2CC[C@@H](O)N(C2=O)[C@@H](Cc2ccccc2)C(=O)N(C)[C@@H](Cc2ccc(O)cc2)C(=O)N[C@@H](C(C)C)C(=O)O[C@@H]1C [CYANOPEPTOLIN 1020] | – | 0.67 | 3.9 | 4.5 | 490 | 1800 | > 2500 | > 2500 | > 605000 | 8800 | inactive | inactive | inactive |
